Results: ChEMBL document CHEMBL3616437, “Thiazole compounds with activity against Cryptococcus gattii and Cryptococcus neoformans in vitro” (Eur J Med Chem, 2015)
In brackets after ≈: the same amount, converted by molar mass.

Tests used:
Cryptococcus neoformans [1] = test: Antifungal activity against Cryptococcus neoformans ATCC 24067 after 48 to 72 hrs by broth microdilution method; type: functional
Outline: (§1)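 CLSI M27-A3 broth microdilution. Isolates subcultured twice on SDA, 48 h at 35°C. Saline suspension adjusted to 70% transmittance at 530 nm, then diluted to 1-5 x10^3 cells/mL in RPMI with L-glutamine, 0.165 M MOPS, pH 7.0. Compounds in DMSO, tested at […]. 35°C for 48-72 h. MIC read visually as the lowest concentration giving an optically clear well.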

Vero = test: Cytotoxicity against African green monkey Vero cells assessed as cell viability measured after 48 hrs by MTT assay; type: cell-based; conditions: Chlorocebus sabaeus
Outline: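 VERO cells in D-MEM with 5% FBS, used up to 20 passages. Seeded 1 x 10^4 cells/well, pre-incubated 24 h at 37°C. Exposed 48 h at 37°C, 5% CO2, to eight nonserial dilutions from 100 to 0.0128 µM, with 0.5% DMSO control. MTT reduction read-out, corrected for background and blank. IC50 reported as median with 95% CI. Triplicate, two independent experiments.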

[2] = Cytotoxicity against C57BL/6 mouse peritoneal macrophages assessed as cell viability measured after 48 hrs by MTT assay; type: cell-based; conditions: C57BL/6, Peritoneal macrophage cell
Outline: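 Thioglycollate-elicited peritoneal macrophages from male C57BL/6 mice, 6–8 weeks old, in RPMI with 10% FBS. Seeded 1 x 10^5 cells/well, pre-incubated 24 h at 37°C. Exposed 48 h at 37°C, 5% CO2, to eight nonserial dilutions from 100 to 0.0128 µM, with 0.5% DMSO control. MTT read-out, % inhibition versus DMSO control. IC50 reported as median with 95% CI. Triplicate, two independent experiments.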

[3] = Selectivity index, ratio of IC50 for African green monkey Vero cells to MIC for Cryptococcus neoformans ATCC 24067; type: toxicity, cell-based
[4] = Selectivity index, ratio of IC50 for C57BL/6 mouse peritoneal macrophages to MIC for Cryptococcus neoformans ATCC 24067
Outline: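 SI = IC50/MIC. Thioglycollate-elicited peritoneal macrophages from C57BL/6 mice are seeded at 1 x 10^5/well. They are exposed for 48 h at 37°C to eight concentrations from 100 to 0.0128 µM. Viability read by MTT versus 0.5% DMSO control, triplicate in two experiments.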

[5] = test system: Cryptococcus bacillisporus; test: Antifungal activity against Cryptococcus gattii ATCC 32608 after 48 to 72 hrs by broth microdilution method; type: functional
Outline: (§2)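 CLSI M27-A3 broth microdilution in RPMI with L-glutamine, buffered to pH 7.0 with 0.165 M MOPS. Colonies grown twice on SDA, 48 h at 35°C. Inoculum set to 70% transmittance at 530 nm, then diluted to 1-5 x10^3 cells/mL. Test agents dissolved in DMSO, serially diluted, tested at 0.1 to 62.5 µM. Plates held at 35°C for 48-72 h. MIC is the lowest concentration giving an optically clear well, read visually against drug-free growth controls.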

[6] = test system: Cryptococcus gattii species complex; test: Antifungal activity against Cryptococcus gattii 23/10993 after 48 to 72 hrs by broth microdilution method; type: functional, Cryptococcus bacillisporus; outline: as §2
[7] = test system: Cryptococcus gattii species complex; test: Ratio of compound MIC for Cryptococcus gattii LMM818 in presence of amphotericin B to compound MIC for Cryptococcus gattii LMM818 in absence of amphotericin B by checkerboard microtiter test; type: functional, Cryptococcus bacillisporus
Outline: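 Checkerboard microdilution: eight two-fold dilutions of test compound (0.11 to 15.6 µM) crossed with amphotericin B (0.025 to 3.9 µM, in DMSO) or fluconazole (0.48 to 62.5 µM, in water). Inoculum per CLSI M27-A3 in RPMI-MOPS pH 7.0, 1-5 x10^3 cells/mL. Growth 48 to 72 h. Effective MIC is the combination concentration giving complete inhibition. FICs derived from MICs in combination versus alone.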

[8] = test system: Cryptococcus gattii species complex; test: Antifungal activity against Cryptococcus gattii L28/02 after 48 to 72 hrs by broth microdilution method; type: functional, Cryptococcus bacillisporus; outline: as §2
[9] = test system: Cryptococcus gattii species complex; test: Antifungal activity against Cryptococcus gattii 547/OTTI-97-PI-10 after 48 to 72 hrs by broth microdilution method; type: functional, Cryptococcus bacillisporus; outline: as §2
[10] = test system: Cryptococcus gattii species complex; test: Antifungal activity against Cryptococcus gattii 135L/03 after 48 to 72 hrs by broth microdilution method; type: functional, Cryptococcus bacillisporus; outline: as §2
[11] = test system: Cryptococcus gattii species complex; test: Antifungal activity against Cryptococcus gattii 196L/03 after 48 to 72 hrs by broth microdilution method; type: functional, Cryptococcus bacillisporus; outline: as §2
[12] = test system: Cryptococcus gattii species complex; test: Antifungal activity against Cryptococcus gattii L27/01 after 48 to 72 hrs by broth microdilution method; type: functional, Cryptococcus bacillisporus; outline: as §2
[13] = test system: Cryptococcus gattii species complex; test: Antifungal activity against Cryptococcus gattii ICB181 after 48 to 72 hrs by broth microdilution method; type: functional, Cryptococcus bacillisporus; outline: as §2
[14] = test system: Cryptococcus gattii species complex; test: Antifungal activity against Cryptococcus gattii L24/01 after 48 to 72 hrs by broth microdilution method; type: functional, Cryptococcus bacillisporus; outline: as §2
[15] = test system: Cryptococcus gattii species complex; test: Antifungal activity against Cryptococcus gattii LMM818 after 48 to 72 hrs by broth microdilution method; type: functional, Cryptococcus bacillisporus; outline: as §2
[16] = test system: Cryptococcus gattii species complex; test: Antifungal activity against Cryptococcus gattii 1913ER after 48 to 72 hrs by broth microdilution method; type: functional, Cryptococcus bacillisporus; outline: as §2
Cryptococcus neoformans [17] = test: Antifungal activity against Cryptococcus neoformans ATCC 28957 after 48 to 72 hrs by broth microdilution method; type: functional; outline: as §1
Cryptococcus neoformans [18] = test: Antifungal activity against Cryptococcus neoformans ATCC 62066 after 48 to 72 hrs by broth microdilution method; type: functional
Cryptococcus neoformans [19] = test: Antifungal activity against Cryptococcus neoformans CN31 after 48 to 72 hrs by broth microdilution method; type: functional; outline: as §1
Cryptococcus neoformans [20] = test: Antifungal activity against Cryptococcus neoformans 96806 after 48 to 72 hrs by broth microdilution method; type: functional; outline: as §1
Cryptococcus neoformans [21] = test: Antifungal activity against Cryptococcus neoformans 5396 after 48 to 72 hrs by broth microdilution method; type: functional; outline: as §1
Cryptococcus neoformans [22] = test: Antifungal activity against Cryptococcus neoformans LMM820 after 48 to 72 hrs by broth microdilution method; type: functional; outline: as §1
Cryptococcus neoformans [23] = test: Antifungal activity against Cryptococcus neoformans F10 after 48 to 72 hrs by broth microdilution method; type: functional; outline: as §1
Cryptococcus neoformans [24] = test: Antifungal activity against Cryptococcus neoformans 28JF after 48 to 72 hrs by broth microdilution method; type: functional; outline: as §1
Cryptococcus neoformans [25] = test: Antifungal activity against Cryptococcus neoformans VM-MCMMPI after 48 to 72 hrs by broth microdilution method; type: functional; outline: as §1
Cryptococcus neoformans [26] = test: Antifungal activity against Cryptococcus neoformans 27JF after 48 to 72 hrs by broth microdilution method; type: functional; outline: as §1
Cryptococcus neoformans [27] = test: Antifungal activity against Cryptococcus neoformans WP after 48 to 72 hrs by broth microdilution method; type: functional; outline: as §1

c1ccc(-c2csc(NN=C3CCCC3)n2)cc1
MIC (Cryptococcus neoformans [1]): 1.9 µM (≈ 0.489 µg/mL)
IC50 (Vero): > 100 µM
IC50 [2]: > 100 µM
selectivity ratio [3]: 29
Ratio [4]: 29
MFC [5]: 3.9 µM (≈ 1 µg/mL)
MIC [5]: 2.2 µM (≈ 0.566 µg/mL)
MFC [6]: 3.9 µM (≈ 1 µg/mL)
MIC [6]: 2.9 µM (≈ 0.746 µg/mL)
fractional inhibitory concentration index (FICI) [7]: 2.58
MFC [8]: 3.9 µM (≈ 1 µg/mL)
MIC [8]: 2.7 µM (≈ 0.695 µg/mL)
MFC [9]: 7.8 µM (≈ 2.01 µg/mL)
MIC [9]: 1.9 µM (≈ 0.489 µg/mL)
MFC [10]: 3.9 µM (≈ 1 µg/mL)
MIC [10]: 3.1 µM (≈ 0.798 µg/mL)
MFC [11]: 7.8 µM (≈ 2.01 µg/mL)
MIC [11]: 2.2 µM (≈ 0.566 µg/mL)
MFC [12]: 1.9 µM (≈ 0.489 µg/mL)
MIC [12]: 1.5 µM (≈ 0.386 µg/mL)
MFC [13]: 1.9 µM (≈ 0.489 µg/mL)
MIC [13]: 1 µM (≈ 0.257 µg/mL)
MFC [14]: 7.8 µM (≈ 2.01 µg/mL)
MIC [14]: 1.7 µM (≈ 0.438 µg/mL)
MFC [15]: 3.9 µM (≈ 1 µg/mL)
MIC [15]: 3.4 µM (≈ 0.875 µg/mL)
MFC [16]: 7.8 µM (≈ 2.01 µg/mL)
MIC [16]: 1 µM (≈ 0.257 µg/mL)
MFC (Cryptococcus neoformans [17]): 7.8 µM (≈ 2.01 µg/mL)
MIC (Cryptococcus neoformans [17]): 2.2 µM (≈ 0.566 µg/mL)
MFC (Cryptococcus neoformans [18]): 3.9 µM (≈ 1 µg/mL)
MIC (Cryptococcus neoformans [18]): 1.2 µM (≈ 0.309 µg/mL)
MFC (Cryptococcus neoformans [19]): 1.9 µM (≈ 0.489 µg/mL)
MIC (Cryptococcus neoformans [19]): 1.9 µM (≈ 0.489 µg/mL)
MFC (Cryptococcus neoformans [20]): 7.8 µM (≈ 2.01 µg/mL)
MIC (Cryptococcus neoformans [20]): 1.9 µM (≈ 0.489 µg/mL)
MFC (Cryptococcus neoformans [21]): 0.9 µM (≈ 0.232 µg/mL)
MIC (Cryptococcus neoformans [21]): 1.2 µM (≈ 0.309 µg/mL)
MFC (Cryptococcus neoformans [22]): 3.9 µM (≈ 1 µg/mL)
MIC (Cryptococcus neoformans [22]): 2.2 µM (≈ 0.566 µg/mL)
MFC (Cryptococcus neoformans [23]): 7.8 µM (≈ 2.01 µg/mL)
MIC (Cryptococcus neoformans [23]): 2.2 µM (≈ 0.566 µg/mL)
MFC (Cryptococcus neoformans [24]): 1.9 µM (≈ 0.489 µg/mL)
MIC (Cryptococcus neoformans [24]): 2.6 µM (≈ 0.669 µg/mL)
MFC (Cryptococcus neoformans [25]): 7.8 µM (≈ 2.01 µg/mL)
MIC (Cryptococcus neoformans [25]): 1.6 µM (≈ 0.412 µg/mL)
MFC (Cryptococcus neoformans [26]): 7.8 µM (≈ 2.01 µg/mL)
MIC (Cryptococcus neoformans [26]): 3.2 µM (≈ 0.824 µg/mL)
MFC (Cryptococcus neoformans [27]): 3.9 µM (≈ 1 µg/mL)
MIC (Cryptococcus neoformans [27]): 3.2 µM (≈ 0.824 µg/mL)
